Assay results as given in ChEMBL document CHEMBL4610117 (J Med Chem, 2020).
Activity calls are given as the source filed them. No cut-off for these calls is given here.

How the values were obtained:
physchem = conditions: pH 6.5
[1] = biological target: T1, Serine/threonine-protein kinase ATR (Homo sapiens, UniProt Q13535); experiment: Inhibition of ATR in human HT-29 cells assessed as reduction in histone H2AX phosphorylation measured after 30 mins by immunofluorescence cytometric assay; type: cell-based
T1 sequence (Q13535 whole entry): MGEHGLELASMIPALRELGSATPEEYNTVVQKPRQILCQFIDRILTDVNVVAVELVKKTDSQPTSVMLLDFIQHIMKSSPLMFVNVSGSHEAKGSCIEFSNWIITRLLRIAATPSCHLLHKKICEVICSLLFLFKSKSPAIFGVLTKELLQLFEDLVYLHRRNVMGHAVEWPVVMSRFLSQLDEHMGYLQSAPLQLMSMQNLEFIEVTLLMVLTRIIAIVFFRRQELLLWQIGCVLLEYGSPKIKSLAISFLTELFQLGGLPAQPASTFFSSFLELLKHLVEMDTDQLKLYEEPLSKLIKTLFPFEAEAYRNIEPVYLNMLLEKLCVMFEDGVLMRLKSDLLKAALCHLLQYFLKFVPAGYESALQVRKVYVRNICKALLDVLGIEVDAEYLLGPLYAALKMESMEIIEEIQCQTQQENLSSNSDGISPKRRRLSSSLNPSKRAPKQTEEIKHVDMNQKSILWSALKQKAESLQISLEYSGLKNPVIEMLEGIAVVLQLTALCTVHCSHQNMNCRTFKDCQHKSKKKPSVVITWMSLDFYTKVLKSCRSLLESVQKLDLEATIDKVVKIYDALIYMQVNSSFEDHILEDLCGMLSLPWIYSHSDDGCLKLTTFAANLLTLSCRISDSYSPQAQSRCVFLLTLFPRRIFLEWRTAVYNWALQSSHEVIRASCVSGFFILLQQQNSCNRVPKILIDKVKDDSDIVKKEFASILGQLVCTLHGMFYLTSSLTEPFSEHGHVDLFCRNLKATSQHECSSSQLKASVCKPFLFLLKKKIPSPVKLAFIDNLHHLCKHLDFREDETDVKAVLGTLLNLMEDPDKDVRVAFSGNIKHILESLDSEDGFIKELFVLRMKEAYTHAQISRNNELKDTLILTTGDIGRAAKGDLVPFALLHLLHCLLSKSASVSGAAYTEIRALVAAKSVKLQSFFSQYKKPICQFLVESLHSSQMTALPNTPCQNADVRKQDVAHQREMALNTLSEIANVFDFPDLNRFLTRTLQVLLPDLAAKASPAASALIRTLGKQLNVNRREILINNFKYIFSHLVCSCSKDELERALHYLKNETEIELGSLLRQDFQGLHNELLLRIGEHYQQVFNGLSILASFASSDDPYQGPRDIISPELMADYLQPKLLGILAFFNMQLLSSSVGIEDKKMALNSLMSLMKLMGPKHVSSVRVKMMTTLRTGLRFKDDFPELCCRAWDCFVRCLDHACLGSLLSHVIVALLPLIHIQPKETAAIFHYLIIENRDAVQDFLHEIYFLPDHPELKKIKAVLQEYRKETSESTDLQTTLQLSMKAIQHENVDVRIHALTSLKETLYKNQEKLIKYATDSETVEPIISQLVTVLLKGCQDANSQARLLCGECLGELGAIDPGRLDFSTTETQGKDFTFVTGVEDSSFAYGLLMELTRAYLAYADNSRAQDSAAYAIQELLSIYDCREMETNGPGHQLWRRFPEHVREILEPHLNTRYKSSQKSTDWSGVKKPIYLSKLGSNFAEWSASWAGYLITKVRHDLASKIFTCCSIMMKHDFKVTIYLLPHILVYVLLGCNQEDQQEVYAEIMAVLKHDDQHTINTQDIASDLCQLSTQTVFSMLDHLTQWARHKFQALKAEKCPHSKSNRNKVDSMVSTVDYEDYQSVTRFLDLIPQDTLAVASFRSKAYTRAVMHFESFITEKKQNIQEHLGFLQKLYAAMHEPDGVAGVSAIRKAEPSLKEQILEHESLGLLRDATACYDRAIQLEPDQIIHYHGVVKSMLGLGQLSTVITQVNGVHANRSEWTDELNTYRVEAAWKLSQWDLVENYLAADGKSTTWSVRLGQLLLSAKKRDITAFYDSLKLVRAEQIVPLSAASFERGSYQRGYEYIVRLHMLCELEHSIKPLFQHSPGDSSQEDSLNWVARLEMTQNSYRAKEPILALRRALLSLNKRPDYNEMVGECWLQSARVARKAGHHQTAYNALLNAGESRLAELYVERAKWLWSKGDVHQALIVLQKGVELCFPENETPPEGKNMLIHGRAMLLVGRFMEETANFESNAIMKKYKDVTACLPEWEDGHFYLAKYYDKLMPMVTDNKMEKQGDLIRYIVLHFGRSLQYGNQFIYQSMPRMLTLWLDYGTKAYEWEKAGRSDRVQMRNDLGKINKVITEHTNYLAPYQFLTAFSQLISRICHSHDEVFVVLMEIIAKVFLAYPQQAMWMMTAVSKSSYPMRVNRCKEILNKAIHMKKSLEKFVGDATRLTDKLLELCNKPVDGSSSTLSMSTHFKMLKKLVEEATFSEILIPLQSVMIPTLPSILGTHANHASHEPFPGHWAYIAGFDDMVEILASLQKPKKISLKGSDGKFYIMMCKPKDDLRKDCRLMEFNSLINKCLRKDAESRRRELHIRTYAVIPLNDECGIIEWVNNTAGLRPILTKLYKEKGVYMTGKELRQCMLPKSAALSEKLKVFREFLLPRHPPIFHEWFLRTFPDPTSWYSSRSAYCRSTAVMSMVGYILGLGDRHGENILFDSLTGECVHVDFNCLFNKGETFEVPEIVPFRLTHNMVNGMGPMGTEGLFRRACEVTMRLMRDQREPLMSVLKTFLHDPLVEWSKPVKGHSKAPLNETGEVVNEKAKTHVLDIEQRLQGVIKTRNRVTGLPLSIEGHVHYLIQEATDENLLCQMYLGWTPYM
Outline: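 HT-29 cells were seeded at 12000/point in DMEM/Ham's F12 with 2 mM L-glutamine and 10% FCS and grown 24 h at 37 °C. Compound (1 nM–10 μM final) was added with hydroxyurea (2.5 mM final) for 30 min at 37 °C.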

[2] = Clearance in Wistar rat at 0.3 to 0.5 mg/kg, iv administered as bolus dose by LC-MS/MS analysis; type: ADME, organism-based; conditions: in vivo
[3] = Lipophilicity, log D of the compound in pH 7.5 MeCN/H2O solution by reversed-phase HPLC analysis
[4] = biological target: Voltage-gated inwardly rectifying potassium channel KCNH2 (Homo sapiens, UniProt Q12809); experiment: Inhibition of recombinant human ERG stably expressed in HEK293 cells at -80 mV by whole cell voltage clamp method
Chain of Voltage-gated inwardly rectifying potassium channel KCNH2 (Q12809 whole entry): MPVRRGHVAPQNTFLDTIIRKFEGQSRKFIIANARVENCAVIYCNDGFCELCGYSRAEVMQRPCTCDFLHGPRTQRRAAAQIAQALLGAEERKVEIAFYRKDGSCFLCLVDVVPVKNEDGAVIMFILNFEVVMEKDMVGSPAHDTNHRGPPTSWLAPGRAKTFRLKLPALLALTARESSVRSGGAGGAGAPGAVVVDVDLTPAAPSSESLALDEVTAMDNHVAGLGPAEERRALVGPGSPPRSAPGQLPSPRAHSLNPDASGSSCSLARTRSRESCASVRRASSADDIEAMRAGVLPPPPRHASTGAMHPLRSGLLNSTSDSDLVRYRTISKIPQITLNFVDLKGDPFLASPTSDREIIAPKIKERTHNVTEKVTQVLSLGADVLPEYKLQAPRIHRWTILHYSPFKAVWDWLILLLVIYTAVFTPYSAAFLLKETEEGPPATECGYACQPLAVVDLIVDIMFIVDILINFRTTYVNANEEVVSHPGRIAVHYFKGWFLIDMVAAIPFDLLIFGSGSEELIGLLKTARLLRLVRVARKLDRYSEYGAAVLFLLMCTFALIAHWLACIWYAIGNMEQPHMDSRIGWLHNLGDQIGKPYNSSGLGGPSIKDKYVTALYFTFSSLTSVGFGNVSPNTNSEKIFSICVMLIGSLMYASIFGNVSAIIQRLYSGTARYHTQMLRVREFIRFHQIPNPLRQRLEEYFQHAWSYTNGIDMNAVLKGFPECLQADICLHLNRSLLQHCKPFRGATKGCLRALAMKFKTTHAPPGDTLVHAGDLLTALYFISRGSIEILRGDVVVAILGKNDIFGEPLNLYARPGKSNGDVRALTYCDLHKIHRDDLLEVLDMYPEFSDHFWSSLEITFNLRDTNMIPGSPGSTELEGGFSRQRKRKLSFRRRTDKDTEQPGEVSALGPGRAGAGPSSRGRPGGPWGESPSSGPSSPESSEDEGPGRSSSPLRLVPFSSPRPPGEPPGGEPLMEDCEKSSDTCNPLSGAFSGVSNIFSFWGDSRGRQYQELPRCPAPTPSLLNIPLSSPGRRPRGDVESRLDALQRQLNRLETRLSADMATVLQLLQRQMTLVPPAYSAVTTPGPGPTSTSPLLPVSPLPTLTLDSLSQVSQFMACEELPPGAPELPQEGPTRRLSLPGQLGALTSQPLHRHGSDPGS

[5] = Clearance in Han-Wistar rat hepatocytes at 1 uM measured after 2 to 90 mins by LC-MS/MS analysis; type: ADME, cell-based, Hepatocyte
[6] = Oral bioavailability in Wistar rat at 0.6 to 1 mg/kg by LC-MS/MS analysis; type: ADME, organism-based; conditions: in vivo
[7] = Volume of distribution at steady state in Wistar rat at 0.3 to 0.5 mg/kg, iv administered as bolus dose by LC-MS/MS analysis; type: ADME, organism-based; conditions: in vivo, read-out: Vdss
[8] = Apparent permeability across apical to basolateral side in human Caco2 cells at 2 uM measured after 2 hrs by LC-MS/MS analysis; conditions: Caco-2
[9] = Clearance in rat liver microsomes at 1 uM measured after 2 to 60 mins in presence of NADP by LC-MS/MS analysis; type: ADME, Microsome
[10] = Efflux ratio of apparent permeability across basolateral to apical side over apical to basolateral side in human Caco2 cells at 2 uM; conditions: Caco-2
[11] = Apparent half life in Wistar rat at 0.3 to 0.5 mg/kg, iv administered as bolus dose by LC-MS/MS analysis; type: ADME, organism-based; conditions: in vivo, read-out: t1/2(app) (converted)
[12] = biological target: T1, Serine/threonine-protein kinase ATR; experiment: Inhibition of 5'-TAMRA-labeled tracer 3',6'-bis(dimethylamino)-N-(4-{[2(1H-indol-4-yl)-6-(morpholin-4-yl)-pyrimidin-4-yl]amino}butyl)-3-oxo-3H-spiro[2-benzofuran-1,9'-xanthene]-5-carboxamide binding to recombinant human full-length N-terminal Flag-tagged ATR expressed in HEK293-6E cells co-expressing human full-length STREP-tagged ATRIP preincubated for 10 mins followed by tracer addition and measured after 30 mins by TR-FRET assay; type: cell-based
[13] = Selectivity ratio of IC50 for inhibition of PI3K/AKT/mTOR signaling pathway in human MCF7 cells to IC50 for inhibition of ATR in human HT-29 cells
HT-29 [14] = experiment: Antiproliferative activity against human HT-29 cells assessed as reduction in cell viability measured after 4 days by crystal violet staining based assay; type: functional; conditions: HT-29, 96 h
Outline: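 Cells plated at 2000 (HT-29) or 3000 (LoVo) per point in DMEM/Ham's F12 with 2 mM L-glutamine and 10% FCS. After 24 h adherence, compounds were added at 0.001–10 μM (0.1% DMSO final) and incubated continuously for 4 d at 37 °C. Cells were glutaraldehyde-fixed, stained with crystal violet and read at 595 nm.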

HT-29 [15] = experiment: Antitumor activity against human HT-29 cells xenografted in po dosed mouse administered twice daily; type: functional, organism-based
LoVo = experiment: Antiproliferative activity against human LoVo cells assessed as reduction in cell viability measured after 4 days by crystal violet staining based assay; type: functional; conditions: 96 h

SMILES: CS(=O)(=O)c1ccc(-c2cc(N3CCOCC3)nc3c(-c4cc[nH]n4)nccc23)cc1
- solubility at 24 h (physchem): < 1 µg/mL
- IC50 [1]: 380 nM
- clearance [2]: 25 mL/min/kg
- chromatographic logD [3]: 2.1
- IC50 [4]: 5800 nM
- CLH [5]: 10.7 mL/min/kg
- bioavailability [6]: 14%
- Vd [7]: 2 L/kg
- Papp A→B at 2 h, 2 µM [8]: 10.2 ×10⁻⁶ cm/s
- CLH [9]: 11.5 mL/min/kg
- efflux ratio at 2 µM [10]: 2.1
- half-life [11]: 55.8 min

SMILES: CC(C)Oc1cc(N2CCOCC2)nc2c(-c3cnc[nH]3)nccc12
- IC50 [12]: 3400 nM

SMILES: CC(C)Oc1cc(N2CCOCC2)nc2c(-c3ccn[nH]3)cccc12
- IC50 [12]: 5050 nM

SMILES: CCP(=O)(CC)c1cc(N2CCOC[C@H]2C)nc2c(-c3ccn[nH]3)nccc12
- IC50 [1]: 289 nM
- Ratio IC50 [13]: 61
- IC50 (HT-29 [14]): 498 nM

SMILES: COC1(C)CN(c2cc(OC(C)C)c3ccnc(-c4ccn[nH]4)c3n2)C1
- IC50 [12]: > 20000 nM

SMILES: C[C@@H]1COCCN1c1cc(-c2cnc3n2CCC3)c2ccnc(-c3ccn[nH]3)c2n1
- IC50 [1]: 82 nM
- Ratio IC50 [13]: 59
- IC50 (HT-29 [14]): 125 nM

SMILES: CNC(=O)c1nccc2c(OC(C)C)cc(N3CCOCC3)nc12
- IC50 [12]: > 20000 nM

SMILES: CC(C)Oc1cc(N2CCOCC2)nc2c(-c3ccc[nH]3)nccc12
- IC50 [1]: > 3000 nM

SMILES: CC(C)Oc1cc(N2CCOCC2)nc2c(-c3ccc[nH]c3=O)nccc12
- IC50 [12]: > 20000 nM

SMILES: C[C@@H]1COCCN1c1cc(C(C)(O)C(C)(C)C)c2ccnc(-c3ccn[nH]3)c2n1 (stereo not given in full)
- IC50 (HT-29 [14]): 93 nM

SMILES: CC(C)Oc1cc(N2CCOCC2)nc2c(C3CCNC3)nccc12 (stereo not given)
- IC50 [12]: > 20000 nM

SMILES: C[C@@H]1COCCN1c1cc(C2CCOCC2)c2ccnc(-c3ccn[nH]3)c2n1
- IC50 (HT-29 [14]): 292 nM

SMILES: CC(C)Oc1cc(N2CCOCC2)nc2c(-c3nnn[nH]3)nccc12
- IC50 [12]: > 20000 nM

SMILES: CC(C)Oc1cc(N2CCOCC2)nc2c(-c3cccc(=O)[nH]3)nccc12
- IC50 [12]: > 20000 nM

SMILES: C[C@@H]1COCCN1c1cc(-c2cccnc2F)c2ccnc(-c3ccn[nH]3)c2n1
- IC50 [1]: 44 nM
- Ratio IC50 [13]: 50
- IC50 (HT-29 [14]): 175 nM
- IC50 [12]: 8 nM

SMILES: CC(C)Oc1cc(N2CCOCC2(C)C)nc2c(-c3ccn[nH]3)nccc12
- IC50 [12]: > 20000 nM

SMILES: CCS(=O)(CC)=Nc1cc(N2CCOC[C@H]2C)nc2c(-c3ccn[nH]3)nccc12
- IC50 [1]: 30 nM
- Ratio IC50 [13]: 217
- IC50 (HT-29 [14]): 168 nM
- IC50 [12]: 22 nM

SMILES: CC(C)Oc1cc(N2CCOCC2)nc2c(-c3cccnc3)nccc12
- IC50 [12]: 18100 nM

SMILES: CC(C)Oc1cc(N2CCOCC2)nc2c(C(N)=O)nccc12
- IC50 [12]: 3300 nM

SMILES: Cc1cc(-c2nccc3c(OC(C)C)cc(N4CCOCC4)nc23)n[nH]1
- IC50 [12]: 12700 nM

SMILES: CC(C)Oc1cc(N2CCOCC2)nc2c(-c3cc4ccccc4[nH]3)nccc12
- IC50 [12]: > 20000 nM

SMILES: Cc1nccn1-c1cc(N2CCOC[C@H]2C)nc2c(-c3ccn[nH]3)nccc12
- IC50 [1]: 76 nM
- Ratio IC50 [13]: 263
- IC50 (HT-29 [14]): 192 nM
- IC50 [12]: 25 nM

SMILES: Cc1cn[nH]c1-c1nccc2c(OC(C)C)cc(N3CCOCC3)nc12
- IC50 [12]: 5640 nM

SMILES: CC(C)Oc1cc(N2CCO[C@H](C)C2)nc2c(-c3ccn[nH]3)nccc12
- IC50 [12]: 1500 nM

SMILES: CC(C)Oc1cc(N2CCOCC2)nc2c(-c3ccn[nH]3)nccc12
- IC50 [1]: 424 nM
- Ratio IC50 [13]: 5

SMILES: CS(=O)(=O)c1ccc(-c2cc(N3CCOCC3)nc3c(-c4ccn[nH]4)nccc23)cc1
- Activity (HT-29 [15]): Active
- Ratio IC50 [13]: 13
- IC50 (LoVo): 315 nM
- IC50 (HT-29 [14]): 704 nM

SMILES: CC(C)Oc1cc(N2CCOC3CC32)nc2c(-c3ccn[nH]3)nccc12 (stereo not given)
- IC50 [12]: 1510 nM

SMILES: COc1cccc(-c2nccc3c(OC(C)C)cc(N4CCOCC4)nc23)n1
- IC50 [12]: 13200 nM

SMILES: C[C@@H]1COCCN1c1cc(C#Cc2cccnc2)c2ccnc(-c3ccn[nH]3)c2n1
- IC50 [1]: 227 nM
- Ratio IC50 [13]: 8
- IC50 (HT-29 [14]): 405 nM
- IC50 [12]: 22 nM

SMILES: CC(C)Oc1cc(N2CCOC[C@H]2C)nc2c(-c3ccn[nH]3)nccc12
- IC50 [1]: 154 nM
- Ratio IC50 [13]: 25
- IC50 (HT-29 [14]): 929 nM

SMILES: CC(C)Oc1cc(N2C3CCC2COC3)nc2c(-c3ccn[nH]3)nccc12
- IC50 [12]: 310 nM

SMILES: C[C@@H]1COCCN1c1cc(N2CCN(S(C)(=O)=O)CC2)c2ccnc(-c3ccn[nH]3)c2n1
- IC50 [1]: 59 nM
- Ratio IC50 [13]: 44
- IC50 (HT-29 [14]): 233 nM
- IC50 [12]: 5 nM

SMILES: CC(C)Oc1cc(N2CCOCC2)nc2c(-c3cccc(C(N)=O)c3)nccc12
- IC50 [12]: 17200 nM

SMILES: CC(C)Oc1cc(N2CCOCC2)nc2c(-c3cn[nH]c3)nccc12
- IC50 [12]: 3690 nM

SMILES: CC(C)Oc1cc(N2CC(F)(F)OC(F)(F)C2)nc2c(-c3ccn[nH]3)nccc12
- IC50 [12]: > 20000 nM

SMILES: CC(C)Oc1cc(N2C[C@H]3COC[C@H]3C2)nc2c(-c3ccn[nH]3)nccc12
- IC50 [12]: 9440 nM

SMILES: CC(C)Oc1cc(N2CCOCC2C(F)(F)F)nc2c(-c3ccn[nH]3)nccc12 (stereo not given)
- IC50 [12]: 8610 nM

SMILES: CC(C)Oc1cc(N2CCOCC2)nc2cnccc12
- IC50 [12]: > 20000 nM

SMILES: CCC1COCCN1c1cc(OC(C)C)c2ccnc(-c3ccn[nH]3)c2n1 (stereo not given)
- IC50 [12]: 1860 nM

SMILES: C[C@@H]1COCCN1c1cc(N(C)c2ccc(F)cc2)c2ccnc(-c3ccn[nH]3)c2n1
- IC50 [1]: 70 nM
- Ratio IC50 [13]: 42
- IC50 (HT-29 [14]): 381 nM
- IC50 [12]: 9 nM

SMILES: CC(C)Oc1cc(N2CCOCC2)nc2c(-c3ccnn3C)nccc12
- IC50 [12]: 12500 nM

SMILES: Cc1nc(S(C)(=N)=O)ccc1-c1cc(N2CCOC[C@H]2C)nc2c(-c3ccn[nH]3)nccc12 (stereo not given in full)
- IC50 [1]: 266 nM
- Ratio IC50 [13]: 16
- IC50 (HT-29 [14]): 323 nM
- IC50 [12]: 10 nM

SMILES: CC(C)Oc1cc(N2C[C@@H]3C[C@H]2CO3)nc2c(-c3ccn[nH]3)nccc12
- IC50 [12]: 922 nM

SMILES: CC(C)Oc1cc(N2CCO[C@@H](C)C2)nc2c(-c3ccn[nH]3)nccc12
- IC50 [12]: 1970 nM

SMILES: C[C@@H]1COCCN1c1cc(C2(S(C)(=O)=O)CC2)c2ccnc(-c3ccn[nH]3)c2n1
- IC50 [1]: 86 nM
- Ratio IC50 [13]: 71
- IC50 (HT-29 [14]): 268 nM
- IC50 [12]: 15 nM
